How the values were obtained:
Calf thymus DNA = experiment: Binding affinity to calf thymus duplex-form DNA assessed as melting temperature at 1:5 compound/DNA ratio after 18 hrs; format: nucleic-acid assay; details: Bos taurus
CCRF-CEM = experiment: Growth inhibition of human CCRF-CEM cells after 48 hrs by sulforhodamine B assay; format: functional
Procedure, shortened: (§1)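 Dose–response in each cell line over at least five concentrations at 10-fold dilutions, with 48 h continuous exposure and sulforhodamine B read-out.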

HL-60 = experiment: Growth inhibition of human HL-60(TB) cells after 48 hrs by sulforhodamine B assay; format: functional; details: HL-60, 48 h
Procedure, shortened: (§2)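 Panel of 60 human cancer cell lines; for each compound, dose–response curves per cell line measured at a minimum of five concentrations at 10-fold dilutions. Cells exposed continuously to drug for 48 h, and growth was read out by sulforhodamine B staining.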

K562 = experiment: Growth inhibition of human K562 cells after 48 hrs by sulforhodamine B assay; format: functional; details: K562, 48 h; procedure, shortened: as §2
MOLT-4 = experiment: Growth inhibition of human MOLT4 cells after 48 hrs by sulforhodamine B assay; format: functional; details: MOLT-4, 48 h; procedure, shortened: as §2
[1] = Growth inhibition of human […] cells after 48 hrs by sulforhodamine B assay; format: functional; procedure, shortened: as §2
SR = experiment: Growth inhibition of human SR cells after 48 hrs by sulforhodamine B assay; format: functional; procedure, shortened: as §2
A549 = experiment: Growth inhibition of human A549 cells after 48 hrs by sulforhodamine B assay; format: functional; details: A549, 48 h; procedure, shortened: as §1
EKVX = experiment: Growth inhibition of human EKVX cells after 48 hrs by sulforhodamine B assay; format: functional; procedure, shortened: as §1
HOP-62 = experiment: Growth inhibition of human HOP62 cells after 48 hrs by sulforhodamine B assay; format: functional; details: HOP-62, 48 h; procedure, shortened: as §2
HOP-92 = experiment: Growth inhibition of human HOP92 cells after 48 hrs by sulforhodamine B assay; format: functional; details: HOP-92, 48 h; procedure, shortened: as §2
NCI-H226 = experiment: Growth inhibition of human NCI-H226 cells after 48 hrs by sulforhodamine B assay; format: functional; details: NCI-H226, 48 h; procedure, shortened: as §2
NCI-H23 = experiment: Growth inhibition of human NCI-H23 cells after 48 hrs by sulforhodamine B assay; format: functional; details: NCI-H23, 48 h; procedure, shortened: as §2
NCI-H322M = experiment: Growth inhibition of human NCI-H322M cells after 48 hrs by sulforhodamine B assay; format: functional; procedure, shortened: as §2
NCI-H460 = experiment: Growth inhibition of human NCI-H460 cells after 48 hrs by sulforhodamine B assay; format: functional; details: NCI-H460, 48 h; procedure, shortened: as §2
NCI-H522 = experiment: Growth inhibition of human NCI-H522 cells after 48 hrs by sulforhodamine B assay; format: functional; details: NCI-H522, 48 h; procedure, shortened: as §2
COLO 205 = experiment: Growth inhibition of human COLO205 cells after 48 hrs by sulforhodamine B assay; format: functional; details: COLO 205, 48 h; procedure, shortened: as §1
HCC 2998 = experiment: Growth inhibition of human HCC2998 cells after 48 hrs by sulforhodamine B assay; format: functional; details: HCC 2998, 48 h; procedure, shortened: as §2
HCT-116 = experiment: Growth inhibition of human HCT116 cells after 48 hrs by sulforhodamine B assay; format: functional; details: HCT-116, 48 h; procedure, shortened: as §2
HCT-15 = experiment: Growth inhibition of human HCT15 cells after 48 hrs by sulforhodamine B assay; format: functional; details: HCT-15, 48 h; procedure, shortened: as §2
HT-29 = experiment: Growth inhibition of human HT-29 cells after 48 hrs by sulforhodamine B assay; format: functional; details: HT-29, 48 h; procedure, shortened: as §2
KM12 = experiment: Growth inhibition of human KM12 cells after 48 hrs by sulforhodamine B assay; format: functional; details: KM12, 48 h; procedure, shortened: as §2
SW-620 = experiment: Growth inhibition of human SW620 cells after 48 hrs by sulforhodamine B assay; format: functional; details: SW-620, 48 h; procedure, shortened: as §2
SF-268 = experiment: Growth inhibition of human SF268 cells after 48 hrs by sulforhodamine B assay; format: functional; details: SF-268, 48 h; procedure, shortened: as §2
SF-295 = experiment: Growth inhibition of human SF295 cells after 48 hrs by sulforhodamine B assay; format: functional; details: SF-295, 48 h; procedure, shortened: as §2
SF-539 = experiment: Growth inhibition of human SF539 cells after 48 hrs by sulforhodamine B assay; format: functional; details: SF-539, 48 h; procedure, shortened: as §2
SNB-19 = experiment: Growth inhibition of human SNB19 cells after 48 hrs by sulforhodamine B assay; format: functional; details: SNB-19, 48 h; procedure, shortened: as §2
SNB-75 = experiment: Growth inhibition of human SNB75 cells after 48 hrs by sulforhodamine B assay; format: functional; details: SNB-75, 48 h; procedure, shortened: as §2
U-251 = experiment: Growth inhibition of human U251 cells after 48 hrs by sulforhodamine B assay; format: functional; details: U-251, 48 h; procedure, shortened: as §2
LOX IMVI = experiment: Growth inhibition of human LOXIMVI cells after 48 hrs by sulforhodamine B assay; format: functional; procedure, shortened: as §2
Malme-3M = experiment: Growth inhibition of human MALME-3M cells after 48 hrs by sulforhodamine B assay; format: functional; procedure, shortened: as §2
M14 = experiment: Growth inhibition of human M14 cells after 48 hrs by sulforhodamine B assay; format: functional; details: M14, 48 h; procedure, shortened: as §2
SK-MEL-2 = experiment: Growth inhibition of human SK-MEL-2 cells after 48 hrs by sulforhodamine B assay; format: functional; details: SK-MEL-2, 48 h; procedure, shortened: as §2
SK-MEL-28 = experiment: Growth inhibition of human SK-MEL-28 cells after 48 hrs by sulforhodamine B assay; format: functional; details: SK-MEL-28, 48 h; procedure, shortened: as §2
SK-MEL-5 = experiment: Growth inhibition of human SK-MEL-5 cells after 48 hrs by sulforhodamine B assay; format: functional; details: SK-MEL-5, 48 h; procedure, shortened: as §2
UACC-257 = experiment: Growth inhibition of human UACC257 cells after 48 hrs by sulforhodamine B assay; format: functional; details: UACC-257, 48 h; procedure, shortened: as §2
UACC-62 = experiment: Growth inhibition of human UACC62 cells after 48 hrs by sulforhodamine B assay; format: functional; details: UACC-62, 48 h; procedure, shortened: as §2
IGROV-1 = experiment: Growth inhibition of human IGROV1 cells after 48 hrs by sulforhodamine B assay; format: functional; details: IGROV-1, 48 h; procedure, shortened: as §2
OVCAR-3 = experiment: Growth inhibition of human OVCAR-3 cells after 48 hrs by sulforhodamine B assay; format: functional; details: OVCAR-3, 48 h; procedure, shortened: as §2
OVCAR-4 = experiment: Growth inhibition of human OVCAR4 cells after 48 hrs by sulforhodamine B assay; format: functional; details: OVCAR-4, 48 h; procedure, shortened: as §2
OVCAR-5 = experiment: Growth inhibition of human OVCAR5 cells after 48 hrs by sulforhodamine B assay; format: functional; details: OVCAR-5, 48 h; procedure, shortened: as §2
OVCAR-8 = experiment: Growth inhibition of human OVCAR8 cells after 48 hrs by sulforhodamine B assay; format: functional; details: OVCAR-8, 48 h; procedure, shortened: as §2
SK-OV-3 = experiment: Growth inhibition of human SKOV3 cells after 48 hrs by sulforhodamine B assay; format: functional; details: SK-OV-3, 48 h; procedure, shortened: as §2
786-0 = experiment: Growth inhibition of human 786-0 cells after 48 hrs by sulforhodamine B assay; format: functional; details: 786-0, 48 h; procedure, shortened: as §1
A498 = experiment: Growth inhibition of human A498 cells after 48 hrs by sulforhodamine B assay; format: functional; details: A498, 48 h; procedure, shortened: as §1
ACHN = experiment: Growth inhibition of human ACHN cells after 48 hrs by sulforhodamine B assay; format: functional; procedure, shortened: as §1
CAKI-1 = experiment: Growth inhibition of human Caki1 cells after 48 hrs by sulforhodamine B assay; format: functional; details: CAKI-1, 48 h; procedure, shortened: as §1
RXF 393 = experiment: Growth inhibition of human RXF393 cells after 48 hrs by sulforhodamine B assay; format: functional; details: RXF 393, 48 h; procedure, shortened: as §2
SN12C = experiment: Growth inhibition of human SN12C cells after 48 hrs by sulforhodamine B assay; format: functional; procedure, shortened: as §2
TK-10 = experiment: Growth inhibition of human TK10 cells after 48 hrs by sulforhodamine B assay; format: functional; details: TK-10, 48 h; procedure, shortened: as §2
UO-31 = experiment: Growth inhibition of human UO31 cells after 48 hrs by sulforhodamine B assay; format: functional; details: UO-31, 48 h; procedure, shortened: as §2
PC-3 = experiment: Growth inhibition of human PC3 cells after 48 hrs by sulforhodamine B assay; format: functional; details: PC-3, 48 h; procedure, shortened: as §2
DU-145 = experiment: Growth inhibition of human DU145 cells after 48 hrs by sulforhodamine B assay; format: functional; details: DU-145, 48 h; procedure, shortened: as §1
MCF7 = experiment: Growth inhibition of human MCF7 cells after 48 hrs by sulforhodamine B assay; format: functional; details: MCF7, 48 h; procedure, shortened: as §2
NCI/ADR-RES = experiment: Growth inhibition of human NCI/ADR-RES cells after 48 hrs by sulforhodamine B assay; format: functional; procedure, shortened: as §2
MDA-MB-231 = experiment: Growth inhibition of human MDA-MB-231 cells after 48 hrs by sulforhodamine B assay; format: functional; details: MDA-MB-231, 48 h; procedure, shortened: as §2
Hs-578T = experiment: Growth inhibition of human Hs 578T cells after 48 hrs by sulforhodamine B assay; format: functional; procedure, shortened: as §2
MDA-MB-435 = experiment: Growth inhibition of human MDA-MB-435 cells after 48 hrs by sulforhodamine B assay; format: functional; details: MDA-MB-435, 48 h; procedure, shortened: as §2
BT-549 = experiment: Growth inhibition of human BT549 cells after 48 hrs by sulforhodamine B assay; format: functional; details: BT-549, 48 h; procedure, shortened: as §1
T47D = experiment: Growth inhibition of human T47D cells after 48 hrs by sulforhodamine B assay; format: functional; procedure, shortened: as §2

SMILES: COc1cc2c(cc1OCCCCCOc1ccc(-c3nc4ccccc4s3)cc1)N=C[C@@H]1CCCN1C2=O
- ΔTm (Calf thymus DNA): 4.3 °C
- GI50 (CCRF-CEM): 269 nM
- GI50 (HL-60): 562 nM
- GI50 (K562): 363 nM
- GI50 (MOLT-4): 282 nM
- GI50 [1]: 398 nM
- GI50 (SR): 19.1 nM
- GI50 (A549): 2570 nM
- GI50 (EKVX): 1550 nM
- GI50 (HOP-62): 407 nM
- GI50 (HOP-92): 269 nM
- GI50 (NCI-H226): 1510 nM
- GI50 (NCI-H23): 891 nM
- GI50 (NCI-H322M): 1950 nM
- GI50 (NCI-H460): 347 nM
- GI50 (NCI-H522): 550 nM
- GI50 (COLO 205): 389 nM
- GI50 (HCC 2998): 631 nM
- GI50 (HCT-116): 347 nM
- GI50 (HCT-15): 933 nM
- GI50 (HT-29): 457 nM
- GI50 (KM12): 1550 nM
- GI50 (SW-620): 1020 nM
- GI50 (SF-268): 3240 nM
- GI50 (SF-295): 776 nM
- GI50 (SF-539): 479 nM
- GI50 (SNB-19): 2950 nM
- GI50 (SNB-75): 1200 nM
- GI50 (U-251): 457 nM
- GI50 (LOX IMVI): 240 nM
- GI50 (Malme-3M): 1230 nM
- GI50 (M14): 324 nM
- GI50 (SK-MEL-2): 1550 nM
- GI50 (SK-MEL-28): 3890 nM
- GI50 (SK-MEL-5): 339 nM
- GI50 (UACC-257): 2240 nM
- GI50 (UACC-62): 1170 nM
- GI50 (IGROV-1): 2690 nM
- GI50 (OVCAR-3): 741 nM
- GI50 (OVCAR-4): 2140 nM
- GI50 (OVCAR-5): 661 nM
- GI50 (OVCAR-8): 813 nM
- GI50 (SK-OV-3): 2570 nM
- GI50 (786-0): 263 nM
- GI50 (A498): 2240 nM
- GI50 (ACHN): 1100 nM
- GI50 (CAKI-1): 513 nM
- GI50 (RXF 393): 200 nM
- GI50 (SN12C): 813 nM
- GI50 (TK-10): 3470 nM
- GI50 (UO-31): 724 nM
- GI50 (PC-3): 234 nM
- GI50 (DU-145): 355 nM
- GI50 (MCF7): 331 nM
- GI50 (NCI/ADR-RES): 1120 nM
- GI50 (MDA-MB-231): 263 nM
- GI50 (Hs-578T): 1320 nM
- GI50 (MDA-MB-435): 1380 nM
- GI50 (BT-549): 229 nM
- GI50 (T47D): 234 nM

SMILES: COc1cc2c(cc1OCCCCC(=O)Nc1ccc(-c3nc4ccc(F)cc4s3)cc1)N=C[C@@H]1CCCN1C2=O
- ΔTm (Calf thymus DNA): 2.3 °C

Reference: ChEMBL document CHEMBL1177643, “Synthesis, DNA-binding ability and anticancer activity of benzothiazole/benzoxazole-pyrrolo[2,1-c][1,4]benzodiazepine conjugates” (Bioorg Med Chem, 2010)
